TLR9-MyD88 block: blocks human TLR9 binding to MyD88; CHO BLA complementation TLR9-MyD88, CCF4 FRET ratio; 340,000 compounds, 0.21% hits; inhibition, % at 4.98 µM; Q9NR96+Q99836;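 active means inhibition above the mean over all tested compounds plus 3 SD, cut at about 21% in these data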;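 further: 0% = DMSO only wells and 100% = clavulanate BLA inhibitor control wells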
TLR4 MyD88 comp: blocks binding of human TLR4 to MyD88; O00206+Q99836; HeLa CL3-4 TLR4/MyD88 BLA complementation, FRET ratio; inhibition, % at 8.4 µM; 200,000 compounds, 0.18% hits; AID 861; in the data active means inhibition above about 25%;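 further: 0% = vehicle and 100% = reference inhibitor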
NOD2 RIPK2 PPI: NOD2-RIPK2 protein interaction inhibition. CHO BLA complementation NOD2-RIPK2, CCF4 ratio. 360,000 compounds, 0.38% hits. inhibition, % at 4.98 µM; in the data active means inhibition above about 21%;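 further: 0% = vehicle only and 100% = reference blocker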
Target sequence (O43353 whole entry, looked up): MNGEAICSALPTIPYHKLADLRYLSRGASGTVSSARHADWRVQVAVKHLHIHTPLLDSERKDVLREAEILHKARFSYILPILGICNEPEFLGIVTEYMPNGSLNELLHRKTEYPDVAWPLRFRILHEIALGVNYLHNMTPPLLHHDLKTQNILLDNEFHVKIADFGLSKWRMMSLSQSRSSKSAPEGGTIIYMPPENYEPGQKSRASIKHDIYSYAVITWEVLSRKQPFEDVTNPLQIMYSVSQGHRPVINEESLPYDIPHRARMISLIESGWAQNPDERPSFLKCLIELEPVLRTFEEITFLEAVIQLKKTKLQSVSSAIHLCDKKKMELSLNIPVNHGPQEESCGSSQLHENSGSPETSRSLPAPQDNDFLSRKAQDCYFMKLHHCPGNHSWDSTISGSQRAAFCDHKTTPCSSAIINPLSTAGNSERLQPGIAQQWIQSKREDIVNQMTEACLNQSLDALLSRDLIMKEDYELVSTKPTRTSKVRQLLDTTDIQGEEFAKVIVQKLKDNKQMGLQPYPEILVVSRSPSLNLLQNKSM
CHOP UPR activ: apoptotic UPR (CHOP) activation. CHO-CHOP luciferase reporter, luminescence; percent of tunicamycin response over DMSO baseline. 330,000 compounds, 0.34% hits. activation, % at 10 µM;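 active means at 10 µM dose, activation of 40% or more, normalized to positive control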;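 further: 100% = tunicamycin at 10 µg/mL and 0% = DMSO alone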
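Test system: CHO CHOP reporter cells. Input: 500 CHO-CHOP cells per well. Medium: F12 with 10% FBS. Technique: luciferase luminescence. Measure: percent activation relative to tunicamycin control. Dosing: 10 µM compound, 0.5% DMSO. Timing: 16-18 h cell attachment, then 6 h compound exposure, 37 °C.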
XBP1 UPR activ: adaptive UPR (XBP1) activation. CHO-XBP1 luciferase reporter, IRE1-XBP1 UPR activation, luminescence; percent of tunicamycin response, DMSO as zero. activation, % at 20 µM. 330,000 compounds, 0.33% hits. AID 463104;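 active means versus positive control, 20 µM dose yields 30% or more activation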;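 further: 100% = tunicamycin at 10 µg/mL and 0% = DMSO only wells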
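assay system = CHO-XBP1 luciferase reporter cells | amount = 1000 cells/well | buffer or medium = F12 plus 10% FBS | compound dosing = single point, 20 µM final compound, 1% DMSO | incubation = 16-18 h cell attachment at 37 °C, then 6 h compound exposure | detection = Steady-Glo luminescence read | controls = tunicamycin 10 µg/mL and vehicle-only wells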
CHOP inh: blocks CHOP induction under ER stress; CHO-K1 CHOP-promoter luciferase, tunicamycin-induced, 15-18 h; inhibition, % at 10 µM; 220,000 compounds, 3.8% hits; AID 2732;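 active means compounds that reduced the stress-induced luciferase reporter signal by more than about 70% of percent inhibition, limit read from the data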;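 further: 0% = tunicamycin plus vehicle and 100% = wells without tunicamycin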
Starred values were filed as active, the others as inactive; · = not tested or not shown. Many of the other results were omitted from the sample, so hits are more common in it than they were.

SMILES	TLR9-MyD88 block	TLR4 MyD88 comp	NOD2 RIPK2 PPI	CHOP UPR activ	XBP1 UPR activ	CHOP inh
CCOC(=O)c1ccc(NC(=O)c2nc[nH]c2C(=O)N[C@@H](CC(C)C)C(=O)OC(C)(C)C)cc1	0	·	-14	2	2	25
CC(C)(C)c1ccc(NC(=O)Cn2cnc3cc([N+](=O)[O-])ccc3c2=O)cc1	·	0	-5	4	-4	91*
CC(C)(C)c1[nH]nc2c1C(C1C=CCCC1)C(C#N)=C(N)O2 (stereo not drawn)	8	2	1	-2	1	83*
O=c1oc2cc(Br)ccc2n1CSC1=NCCS1	-2	3	-6	5	2	71*
COc1ccc(S(=O)(=O)NCc2ccc(F)cc2)cc1OC	-1	-5	-5	0	-2	10
O=C(CCc1ccccc1)NC(=S)Nc1cccc(Br)c1	-2	20	-6	8	1	72*
CC(C)N(Cc1ccccc1)C(=O)COC(=O)c1ccc(S(=O)(=O)N2CCOCC2)cc1	2	·	2	0	-3	·
O/N=C(\c1ccc(Cl)cc1)c1cc2ccccc2o1	-7	5	15	1	1	85*
Cc1cc2c(cc1C)CSC(c1ccccc1OC(=O)C(C)(C)C)SC2	1	5	-10	1	-2	-19
Cc1c(C(=O)Nc2c(C)n(C)n(-c3ccccc3)c2=O)oc2ccc(Cl)cc12	6	·	4	-2	-3	·
CCn1c(O)c(N=N)c2ccccc21	-3	7	-12	0	6	18
CCCCNS(=O)(=O)c1ccc2nc(-c3cccnc3)cc(C(=O)NC(C)CC)c2c1 (stereo not drawn)	1	-4	-5	-3	-3	101*
CCc1ccc2c(c1)C(c1ccc([N+](=O)[O-])cc1)=NNC(c1ccc(Br)cc1)=N2	-2	8	6	15	0	84*
N#Cc1cc(Sc2ccccn2)c(Sc2ccccn2)cc1C#N	-2	-5	-2	4	1	10
C=CCN(CC=C)S(=O)(=O)c1ccc(F)cc1	-1	-9	3	2	-2	79*
COc1ccc(C2CC(=O)C=C(NNS(=O)(=O)c3ccc(C)cc3)C2)cc1 (stereo not drawn)	-4	1	-6	5	-2	-11
COc1cc(OC)c(OC)cc1/C=C(\C#N)C(=O)NCc1cccs1	-8	·	1	0	0	·
COC(=O)C1=C(C)N=C2SC(C)C(=O)N2C1c1ccc(C(=O)OC)cc1 (stereo not drawn)	-5	-1	-2	-1	-2	34
Cc1cc(NC(=S)NC(=O)CC(C)C)ccc1Br	0	-13	2	2	-1	83*
Cc1cc2nc(C(C)(C)C)c(Cc3ccccc3C(F)(F)F)n2c(C)c1Br	·	·	-12	·	·	·
CCOc1cc2[nH]c(=S)n(CCC(=O)NCc3ccco3)c(=O)c2cc1OCC	1	-6	-2	1	-2	4
CC(C)(C)C1CCC(=NOC(=O)c2ccc(F)cc2)CC1 (stereo not drawn)	-4	8	5	0	-2	82*
CCc1ccc(O)c(N=Cc2cccc(C)c2O)c1	-6	1	5	2	1	76*
COc1ccc(C(c2c(O)ccc3ccccc23)N2CCOCC2)c(OC)c1 (stereo not drawn)	1	-6	48*	28	10	-45
COc1ccc(Nc2sc(C(=O)Nc3cccc(Cl)c3)c(N)c2C(=O)Nc2ccccc2OC)cc1	·	0	·	·	·	16
SMILES	TLR9-MyD88 block	TLR4 MyD88 comp	NOD2 RIPK2 PPI	CHOP UPR activ	XBP1 UPR activ	CHOP inh
CC(NC(=O)C(=O)NN=C1CCCC1)c1ccccc1 (stereo not drawn)	-3	-17	-3	2	-1	-8
CCCCCSc1nc2c(c(=O)[nH]c(=O)n2C)n1C(C)C	11	4	0	5	14	89*
O=C(CC1SC(=O)N(Cc2cccc3ccccc23)C1=O)Nc1nccs1 (stereo not drawn)	0	-9	-2	0	0	73*
CC(NC(=O)OC(C)(C)C)C(=O)Oc1cc2oc(=O)cc(-c3ccccc3)c2cc1Cl (stereo not drawn)	31*	11	39*	2	3	31
Cc1cccc(C2(c3cccc(C)c3)CC2C(=O)Nc2ccc([N+](=O)[O-])cc2O)c1 (stereo not drawn)	0	11	-5	10	2	103*
Cc1c(C#N)c(N)nc2c3c(sc12)NC(=O)CC3c1ccc(Cl)cc1 (stereo not drawn)	-6	3	-2	4	8	101*

Screening data: PubChem BioAssay, several laboratories
